Experiment [1] is described as follows: Displacement of UDP-fluorescein from non-reduced form of Mycobacterium tuberculosis UDP-galactopyranose mutase by fluorescence polarization assay. An outline of the steps: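 Recombinant Mt UGM (pET-29b construct) used dialysed and non-reduced at 580 nM. UDP-fluorescein probe at 18 nM. Inhibitors titrated over 0–1 mM. Kd derived from competitive fluorescence polarization. Probe affinity measured by enzyme dilutions in 50 mM sodium phosphate pH 7.0 at room temperature, in triplicate.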

For experiment [2], the system named is Mycobacterium tuberculosis. In words: Inhibition of reduced form of Mycobacterium tuberculosis UDP-galactopyranose mutase assessed as conversion of UDP-Galf to UDP-Galp at 0.5 mM using UDP-Galf as substrate compound incubated with enzyme at 5 mins after enzyme reduction with sodium dithionite by HPLC analysis relative to control. A digest of the protocol: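 Recombinant Mt UGM (60 nM) in 100 mM NaH₂PO₄ pH 7.4 at room temperature. Enzyme pre-incubated 5 min, then reduced with 12.5 mM sodium dithionite and incubated with or without inhibitor. UDP-α-Galf (25 µM final) added. Samples taken at five times and quenched in liquid N₂. Conversion to UDP-Galp quantified by C18 HPLC with UV detection at 262 nm.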

Experiment [3] deals with Mycobacterium tuberculosis. In words: Antitubercular activity against Mycobacterium tuberculosis mc2 6230 assessed as inhibition of bacterial growth incubated for 7 days by broth dilution method. The class given is functional. Particulars: mc2 6230, 168 h. A digest of the protocol: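 Pantothenate-auxotrophic Mt mc²6230 grown in 7H9/OADC plus 109 µM pantothenic acid at 37°C without agitation. Broth microdilution started from culture at OD600 0.05. Twofold series covered 1.5–100 µg/ml. Plates were read after 7 days at 37°C. MIC is the lowest concentration with no visible turbidity change. Duplicates were run on three independent occasions.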
For orientation: In broth dilution the organism is exposed to a series of concentrations in liquid medium.

Experiment [4] has as its system Mycobacterium tuberculosis. In words: Displacement of UDP-fluorescein from non-reduced form of Mycobacterium tuberculosis UDP-galactopyranose mutase by fluorescence polarization assay relative to control. Also noted: concentration or dose not given beside the values. Particulars: concentration not given here. An outline of the steps:
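Single-point fluorescence polarization competition with inhibitor at 1 mM final. Non-reduced recombinant Mt UGM at 580 nM with 18 nM UDP-fluorescein probe. Read at room temperature in sodium phosphate buffer pH 7.0. Reported as percent inhibition; screening also done at 100 µM. Kd followed when inhibition at 1 mM exceeded 30%.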
(Fluorescence polarisation rises when a labelled molecule tumbles more slowly, as on binding a larger partner.)

Experiment [5] concerns Mycobacterium tuberculosis. In words: Antitubercular activity against Mycobacterium tuberculosis mc2 6230 assessed as inhibition of bacterial growth at 30 ng/ml incubated for 7 days by broth dilution method. The class given is functional, organism-based. A digest of the protocol:
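Mt mc²6230 pantothenate auxotroph grown at 37°C static in 7H9 broth with OADC and 109 µM pantothenic acid. Log-phase culture diluted to OD600 0.05. Compound serially diluted 2-fold from a 10 mg/ml DMSO stock. Plates wrapped and incubated at 37°C for 7 days. Isoniazid served as positive control and DMSO as vehicle control. Growth was read visually as turbidity.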

The source of these data is ChEMBL document CHEMBL4622920, “Synthesis and evaluation of heterocycle structures as potential inhibitors of Mycobacterium tuberculosis UGM” (Bioorg Med Chem, 2020).

Values after ≈ are worked out from the molar mass of the structure shown. Active and inactive are the calls of the source. No cut-off for these calls is given here.

As a reminder, the Kd is the equilibrium constant for the complex coming apart. In general, inhibition refers to the share of the control response that was lost under treatment. A word on the MIC: it is the lowest concentration found to suppress growth. Consider `CCCCC#C/C=C1\Cn2c(c(I)c3cc4c(cc32)OCO4)C(=O)O1`, for which the Kd in experiment [1] turned out to be 58.3 µM. Further, the inhibition in experiment [2] was 60.2%. Moreover, in experiment [3], the MIC came to 3.1 µg/mL (≈ 6.9 µM).

Take `C#CCn1c(C(=O)O)c(I)c2ccccc21`: the inhibition in experiment [4] stood at 7.4%.

For `COC(=O)c1[nH]c2ccccc2c1I`, the inhibition in experiment [4] worked out at 11.5%.

In turn, `CC1=C(Br)C(=O)O/C1=C\C(C)C` gave an inhibition in experiment [4] of 7.3%.

In turn, `O=C1O/C(=C/I)Cn2c1c(I)c1ccccc12` showed an inhibition in experiment [4] of 61.6%. The affinity in experiment [1], expressed as Kd, was 2000 µM.

`O=C(O)C(Cc1ccc(I)cc1)NC1NC(c2ccc(Cl)c(Cl)c2)=CS1` (centres undefined) gave a Kd in experiment [1] of 8 µM.

`C#CCn1c(C(=O)OC)cc2cc(F)ccc21` registered an inhibition in experiment [4] of 0%.

As to `NNC(=O)c1ccncc1`, the inhibition entry in experiment [5] is “Active”.

For `CCCCC#C/C=C1\Cn2c(c(I)c3cc(OC)ccc32)C(=O)O1`, the equilibrium dissociation constant (Kd) in experiment [1] amounted to 61.3 µM. The inhibition in experiment [2] amounted to 95.5%. Further, the MIC in experiment [3] worked out at 50 µg/mL (≈ 115 µM).

For the compound `CC1=C(c2ccoc2)C(=O)O/C1=C\C(C)C`, in experiment [4], the inhibition is 5.2%.

Compound `O=C1O/C(=C(/I)c2ccccc2)Cn2c1c(I)c1ccccc12` gave an inhibition in experiment [4] of 22.8%.

In turn, `C[N+](C)(C)CC(=O)N/N=C/c1ccc(O)c(O)c1` returned a Kd in experiment [1] of 3 µM.

In the case of `C/C(I)=C1/Cn2c(c(I)c3ccccc32)C(=O)O1`, the inhibition in experiment [4] stood at 14.9%.

Turning to `O=C1O/C(=C/I)Cn2c1c(I)c1cc(F)ccc12`, the inhibition in experiment [4] came out at 19.1%.

For `O=c1ccn([C@@H]2O[C@H](COP(=O)(O)OP(=O)(O)O[C@H]3O[C@@H]([C@H](O)CO)C(F)(F)C3(F)F)[C@@H](O)[C@H]2O)c(=O)[nH]1`, in experiment [1], the Kd stood at 53 µM.

For the compound `COC(=O)c1cn(Cc2ccccc2)c2ccccc12`, in experiment [4], the inhibition was found to be 5.1%.

Consider `CC1=C(c2ccc(F)cc2)C(=O)O/C1=C\C(C)C`, for which, in experiment [4], the inhibition was determined as 9%.

For `COc1ccc2cc(C3=C(C)/C(=C/C(C)C)OC3=O)ccc2c1`, the inhibition in experiment [4] came to 7.4%.

In experiment [4], `CC1=C(c2ccc(-c3ccccc3)cc2)C(=O)O/C1=C\C(C)C` displayed an inhibition of 19.2%.

In the case of `CC1=C(c2cc3ccccc3o2)C(=O)O/C1=C\C(C)C`, the inhibition in experiment [4] came to 0%.

As to `C#CCn1c(C(=O)O)c(I)c2cc(OC)ccc21`, the inhibition in experiment [4] worked out at 15%.

For the compound `CC1=C(c2ccncc2)C(=O)O/C1=C\C(C)C`, in experiment [4], the inhibition stood at 3%.

In experiment [1], `CCCCC#C/C=C1\Cn2c(c(I)c3ccccc32)C(=O)O1` registered a Kd of 66 µM. Further, the inhibition in experiment [2] stood at 72.9%. Besides, in experiment [3], the minimum inhibitory concentration (MIC) stood at 6.2 µg/mL (≈ 15.3 µM).

Take `COC(=O)c1[nH]c2cc3c(cc2c1I)OCO3`: in experiment [4], the inhibition is 23.1%.

Take `C#CCn1c(C(=O)O)c(I)c2cc3c(cc21)OCO3`: the inhibition in experiment [4] is 46.2%. The compound also came in with an equilibrium dissociation constant (Kd) in experiment [1] of 220 µM.

Take `COC(=O)c1cc2ccccc2[nH]1`: the inhibition in experiment [4] is 2%.
